Screens as filed in PubChem BioAssay.
Mdm2 MdmX PPI = inhibitors of human Mdm2/MdmX interaction; O15151+Q00987; SaOS-2 split-luciferase Mdm2/MdmX complementation, luminescence; inhibition, % at 8 µM; 3% of 330,000 active; AID 485346;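 active = inhibition of at least 50% at 8 µM in the primary screen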
Target sequence (O15151 whole entry, looked up): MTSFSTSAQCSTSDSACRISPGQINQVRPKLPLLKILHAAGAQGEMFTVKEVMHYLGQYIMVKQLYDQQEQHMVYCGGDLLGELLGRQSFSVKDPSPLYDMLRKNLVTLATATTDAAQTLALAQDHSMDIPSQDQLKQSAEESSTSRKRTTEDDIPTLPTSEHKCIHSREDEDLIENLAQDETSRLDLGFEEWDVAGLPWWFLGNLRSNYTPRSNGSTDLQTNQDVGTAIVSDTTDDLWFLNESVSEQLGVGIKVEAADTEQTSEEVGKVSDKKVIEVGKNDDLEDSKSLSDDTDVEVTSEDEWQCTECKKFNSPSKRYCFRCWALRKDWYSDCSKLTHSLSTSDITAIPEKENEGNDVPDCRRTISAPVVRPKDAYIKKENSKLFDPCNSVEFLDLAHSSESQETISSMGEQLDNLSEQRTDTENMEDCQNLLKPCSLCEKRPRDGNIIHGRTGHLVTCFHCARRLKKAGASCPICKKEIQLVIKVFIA
Target sequence (Q00987 whole entry, looked up): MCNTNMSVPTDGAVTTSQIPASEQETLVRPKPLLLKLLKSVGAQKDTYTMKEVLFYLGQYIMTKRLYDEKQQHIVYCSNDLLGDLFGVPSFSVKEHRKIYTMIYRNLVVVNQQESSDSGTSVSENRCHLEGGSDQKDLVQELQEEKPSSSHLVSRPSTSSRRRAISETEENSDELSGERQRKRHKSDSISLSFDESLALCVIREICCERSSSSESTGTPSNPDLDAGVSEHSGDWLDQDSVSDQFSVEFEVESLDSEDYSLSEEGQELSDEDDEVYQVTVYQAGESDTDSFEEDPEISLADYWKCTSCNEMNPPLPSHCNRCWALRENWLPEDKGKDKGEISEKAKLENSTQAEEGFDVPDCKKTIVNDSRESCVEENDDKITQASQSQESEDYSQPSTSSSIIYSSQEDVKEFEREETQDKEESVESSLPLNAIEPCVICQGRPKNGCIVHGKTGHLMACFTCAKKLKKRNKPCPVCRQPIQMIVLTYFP
Beta cell apopt = blocks beta cell apoptosis; INS-1E cytokine-induced death, ATP luminescence, 48 h; percent of positive-control rescue, neutral wells zero; 0.8% of 300,000 active; protection from apoptosis, % (concentration not given with the values);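 active = Every replicate reaches about 75%, or at least half do and their mean reaches it too, limit read from the data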;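 also: 0% = cytokine-treated negative control wells and 100% = positive control rescue; higher means more ATP so stronger rescue from cytokine killing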
XBP1 UPR activ = activators of adaptive arm of unfolded protein response (XBP1) | CHO-XBP1 luciferase reporter, IRE1-XBP1 UPR activation, luminescence; percent of tunicamycin response, DMSO as zero | activation, % at 20 µM | 0.33% of 330,000 active | AID 463104;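 active = versus positive control, 20 µM dose yields 30% or more activation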;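 also: 100% = tunicamycin at 10 µg/mL and 0% = DMSO only wells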
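Material: CHO cell line with stable XBP1 luciferase reporter; schedule: 16-18 h cell attachment at 37 °C, then 6 h compound exposure; signal: glow luminescence from Steady-Glo reagent; medium: serum-containing F12 medium, 10% FBS; benchmarks: tunicamycin 10 µg/mL and vehicle-only wells; read-out: percent activation relative to tunicamycin reference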
UPR CHOP act = activators of apoptotic arm of unfolded protein response (CHOP). activation, % at 10 µM. CHO-CHOP luciferase reporter, UPR activation, luminescence; percent of tunicamycin response over DMSO baseline. 0.34% of 330,000 active;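 active = at 10 µM dose, activation of 40% or more, normalized to positive control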;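 also: 100% = tunicamycin at 10 µg/mL and 0% = DMSO alone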
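Evaluation: % reporter activation, DMSO baseline versus tunicamycin full activation; System: CHO-CHOP luciferase reporter cell line; Input: 500 cells/well; Incubation: 6 h compound treatment, 37 °C; Measured by: Steady-Glo luciferase luminescence; Dosing: one dose, 10 µM in 0.5% DMSO; Buffer or medium: F12 medium, 10% FBS; Benchmarks: positive tunicamycin 10 µg/mL, negative DMSO alone.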
CSC inhib = cancer stem cell inhibition. AID 2717. 1.1% of 300,000 active. inhibition, % at 7.5 µM. cancer stem cell-like cells viability, luminescence; in the data active = inhibition above about 75%; tested in HMLE shEcad cells
SKKanGAS inh = inhibitors of SKKanGAS S. pyogenes growth in kanamycin (SK-promoter or general growth effect); BacTiter-Glo, 6 h; inhibition, % at 7.5 µM; 1.3% of 300,000 active; AID 1662;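 active = mean replicate score, as percent of positive control median, at least 50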;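 also: strain carries kanamycin resistance gene driven by streptokinase promoter and grows in 40 µg/ml kanamycin; loss of luminescence reflects streptokinase promoter inhibition or plain growth inhibition; 0% = median of DMSO wells and 100% = positive control at its reference dose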
Mdm2-MdmX conf = human Mdm2/MdmX binding inhibition, confirmed. 55% of 10,000 active. inhibition, % at 8 µM. AID 489028. shares compounds with Mdm2 MdmX PPI. luminescent assay; in the data active = inhibition above about 40%
FLuc counter = inhibits full-length luciferase, flagging false Mdm2/MdmX hits; SaOS-2 full-length luciferase counterscreen, luminescence; shares compounds with Mdm2 MdmX PPI; inhibition, % at 8 µM; 77% of 6,200 active; AID 504607;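 active = mean inhibition at 8 µM reaching about 37%, which flags the compound as non-specific, limit read from the data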;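 also: p53-null SaOS-2 cells with luciferase driven by a doxycycline-inducible promoter; compound on cells about two nights before reading with doxycycline added after day one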
Starred values were filed as active, the others as inactive; ? = inconclusive; · = not tested or not shown. This is a sample that favours compounds with a hit; in the whole collection about 4.8% have one here.

SMILES | Mdm2 MdmX PPI | Beta cell apopt | XBP1 UPR activ | UPR CHOP act | CSC inhib | SKKanGAS inh | Mdm2-MdmX conf | FLuc counter
O=C(N/N=C/c1cccnc1)c1cccc(Cl)c1 | -14 | 6 | 2 | 1 | -8 | -3 | · | ·
O=C(NNc1nc(-c2ccccc2)cs1)c1ccc(F)cc1 | 54* | -5 | 1 | -2 | 23 | 53* | 26 | ·
CC(=O)N1c2ccc(S(=O)(=O)N3CCCC(C(=O)Nc4ccc(F)cc4)C3)cc2CC1C (stereo unspecified) | 36 | 8 | -3 | 0 | 18 | -9 | · | ·
CCOC(=O)C1=C(C)NC(=O)NC1c1ccc([N+](=O)[O-])o1 (stereo unspecified) | -13 | 2 | 5 | 1 | -14 | 5 | · | ·
Cn1cc(SCC(=O)Nc2nc3ccccc3s2)c2ccccc21 | 78* | -26 | 2 | -3 | -6 | 7 | 67* | 62*
O=S(=O)(NC1CCCCC1N1CCN(c2ccc(F)cc2)CC1)c1ccccc1 (stereo unspecified) | -3 | 8 | -7 | 0 | 6 | 17 | · | ·
CCCc1ccc(C(=O)O/N=C(\N)c2ccccn2)cc1 | 63* | 1 | -13 | -12 | 20 | 15 | 70* | 61*
Clc1ccc(Cn2ncc3c(NCc4ccco4)ncnc32)c(Cl)c1 | 74* | 24 | -5 | 4 | 60 | 13 | 66* | 31
O=C(Nc1ccc2snnc2c1)Nc1cccc2ccccc12 | 67* | 41 | 3 | 5 | 29 | 26 | 20 | ·
CC(C)Sc1nc2ccccc2n2cnnc12 | 15 | 8 | 0 | 0 | -13 | -8 | · | ·
Cc1cc(NC(=O)CC(C)C)c(=O)n(Cc2ccccc2F)c1 | 0 | 2 | -3 | 1 | -8 | -3 | · | ·
Cc1nc(Nc2nc3c(c(=O)[nH]2)CCC3)nc2ccccc12 | 65* | -11 | 2 | 0 | 32 | 23 | 88* | 22
Cc1cc(C)nc(/N=C(\N)Nc2cccc(OCc3ccccc3)c2)n1 | 73* | -28 | 6 | 3 | -12 | 12 | 50* | 66*
O=C(C1CCC(CNS(=O)(=O)c2cccs2)CC1)N1CCN(c2ccc(Cl)cc2)CC1 (stereo unspecified) | 27 | 55 | -6 | 8 | -10 | -3 | · | ·
CSc1nnc2c3ccccc3n(Cc3ccccc3)c2n1 | 44 | 5 | 7 | -1 | -5 | 1 | · | ·
CC1(C)CC(=O)C2=C(C1)NC(SCC(=O)Nc1ccccc1)=C(C#N)C2c1ccco1 (stereo unspecified) | 14 | -14 | 0 | 8 | -11 | 8 | · | ·
Cn1c(CNc2nc3ccccc3n2CCN2CCCCC2)nc2ccccc21 | 12 | 3 | -2 | 1 | -6 | -3 | · | ·
CC(=O)NC(CC(=O)Nc1ccc2c(c1)OCCO2)c1ccccc1 (stereo unspecified) | 5 | 0 | 7 | 7 | 5 | -6 | · | ·
Cc1ccc(/C=N/NC(=O)C2COc3ccccc3O2)s1 (stereo unspecified) | 53* | -1 | 6 | 0 | 21 | -14 | 76* | 57*
CCOc1ccc(NC(=S)N=Nc2c(O)[nH]c3ccccc23)cc1 | 64* | 20 | 1 | 6 | -18 | 101* | 28 | ·
O=C(CCl)NCc1c(Cl)cccc1-n1cccc1 | 56* | 10 | -1 | 1 | -8 | -1 | 41* | 36
CC(=O)N1c2ccc(S(=O)(=O)N(C)C3CCCCC3)cc2CC1C (stereo unspecified) | 1 | 2 | -1 | -1 | 8 | -1 | · | ·
COc1ccccc1CNS(=O)(=O)c1ccc2c(c1)CCCN2C(C)=O | 14 | -1 | -3 | -1 | -6 | -1 | · | ·
CCCCCC(=O)N[C@@H](c1ccccc1)[C@@H](O)C(=O)O[C@H]1C[C@@]2(O)[C@@H](OC(=O)c3ccccc3)C3[C@](C)(C(=O)[C@H](OC(C)=O)C(=C1C)C2(C)C)[C@@H](O)C[C@H]1OC[C@@]31OC(C)=O (stereo partly specified) | 72* | 15 | 3 | 1 | 56 | 4 | 74* | 43*
COc1cccc(/C=C2\SC(=S)N(CCCC(=O)N3CCCC3)C2=O)c1 | 84* | -34 | -4 | 1 | -1 | 4 | 46* | 35
SMILES | Mdm2 MdmX PPI | Beta cell apopt | XBP1 UPR activ | UPR CHOP act | CSC inhib | SKKanGAS inh | Mdm2-MdmX conf | FLuc counter
CC(=O)Oc1ccccc1C1=NN(C(=O)/C=C/c2ccccc2)C(c2ccccc2)C1 (stereo unspecified) | 51* | 17 | -2 | 3 | 32 | ? | 6 | ·
CNC(=O)c1[nH]cnc1C(=O)NCC(=O)OCc1ccccc1 | 9 | 0 | 2 | 0 | -6 | 2 | · | ·
COc1ccc(-n2c(CN3CCN(c4ccccn4)CC3)nc3ccc([N+](=O)[O-])cc3c2=O)c(OC)c1 | 29 | 1 | 2 | 0 | -18 | -1 | · | ·
Cc1cccc(CNc2ncnc3ccc(-c4ccc5c(c4)OCCO5)cc23)c1 | 66* | 108* | -3 | -4 | 12 | · | 33 | ·
Cc1cccc(NCc2ccc(O)c3ncccc23)c1C | 74* | 8 | 5 | 2 | -6 | 11 | 73* | 42*
CCN1C(=O)C2(Nc3ccccc3-c3nc4ccccc4n32)c2cc(OC)ccc21 (stereo unspecified) | 66* | -2 | 0 | -3 | 0 | 0 | 96* | 24
Cc1ccc2nc(N(CCCN(C)C)C(=O)c3cc(-c4cccs4)nc4ccccc34)sc2c1 | 96* | 21 | 4 | 3 | 103* | 18 | 46* | 37*
COc1ccc(C(=O)Nc2cccc(S(=O)(=O)NC3=NCCC3)c2)cc1OC | 5 | -4 | 0 | 1 | 10 | · | · | ·
Cc1noc2ncnc(Sc3c(Cl)cccc3Cl)c12 | 54* | -26 | -4 | 7 | 11 | 16 | 20 | ·
NS(=O)(=O)c1ccc(CCNc2nc3c(-c4cccc(F)c4)nnn3c3ccccc23)cc1 | 67* | 19 | 4 | 2 | 5 | 13 | 31 | ·
Cc1ccc(NC(=O)CSc2ccc(-c3ccccn3)nn2)cc1F | 53* | 6 | -3 | 6 | -4 | 3 | 46* | 47*
COc1cccc(Nc2nc(N)c([N+](=O)[O-])c(N3CCOCC3)n2)c1 | 1 | -1 | 5 | 4 | 4 | 12 | · | ·
N#CC1=C2SCC(O)(c3ccccc3)N2C(=O)CC1c1ccccc1 (stereo unspecified) | 76* | 15 | 0 | 2 | 54 | 18 | 74* | 58*
